Experimental findings from ChEMBL document CHEMBL1131628 (J Med Chem, 1998) are described below.

Each structure is given as a SMILES string. pIC50, pKi: −log10 of the molar value. Bounds are passed on as bounds.

A short description of series [1]: Bioavailability in rat. Particulars: in vivo. The format is ADME, organism-based. Put shortly:
(§1)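 Male Sprague-Dawley rats, n = 4 per group, 10 mg/kg iv (jugular slow bolus) or oral gavage, 10 mg/mL in ethanol–propylene glycol–D5W (20:30:50) with 1 equiv NaOH. Tail-vein plasma taken 0.1 (iv only) to 12 h, assayed by HPLC after extraction. AUC by trapezoidal rule extrapolated to infinity; T1/2 from terminal rate constant; F as oral/iv AUC.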

A short description of series [2]: Pharmacokinetic profile-half life was evaluated in rats upon intravenous administration. The format is ADME, organism-based. Particulars: rat, in vivo. Put shortly:
as §1

Series [3] concerns the target T1, Endothelin receptor type B (Homo sapiens, UniProt P24530).
T1 sequence (P24530 whole entry): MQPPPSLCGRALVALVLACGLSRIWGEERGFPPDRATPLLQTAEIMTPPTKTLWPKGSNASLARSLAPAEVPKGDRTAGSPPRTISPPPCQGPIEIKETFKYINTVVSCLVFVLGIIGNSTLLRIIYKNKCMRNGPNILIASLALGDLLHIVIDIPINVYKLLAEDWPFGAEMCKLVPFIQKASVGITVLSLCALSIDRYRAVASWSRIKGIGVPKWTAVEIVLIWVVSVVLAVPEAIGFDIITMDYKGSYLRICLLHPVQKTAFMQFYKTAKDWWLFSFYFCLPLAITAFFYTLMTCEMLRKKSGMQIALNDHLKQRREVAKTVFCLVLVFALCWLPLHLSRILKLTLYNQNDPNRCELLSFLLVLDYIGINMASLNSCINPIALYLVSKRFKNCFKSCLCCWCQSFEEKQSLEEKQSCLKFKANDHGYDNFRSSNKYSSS
The experiment in a line: Tested for binding affinity for human Endothelin B receptor by measuring its ability to displace [125I]-ET-3 from chinese hamster ovary cells(CHO). The format is cell-based.

Series [4] concerns the target T2, Endothelin-1 receptor (Homo sapiens, UniProt P25101).
T2 sequence (P25101 whole entry): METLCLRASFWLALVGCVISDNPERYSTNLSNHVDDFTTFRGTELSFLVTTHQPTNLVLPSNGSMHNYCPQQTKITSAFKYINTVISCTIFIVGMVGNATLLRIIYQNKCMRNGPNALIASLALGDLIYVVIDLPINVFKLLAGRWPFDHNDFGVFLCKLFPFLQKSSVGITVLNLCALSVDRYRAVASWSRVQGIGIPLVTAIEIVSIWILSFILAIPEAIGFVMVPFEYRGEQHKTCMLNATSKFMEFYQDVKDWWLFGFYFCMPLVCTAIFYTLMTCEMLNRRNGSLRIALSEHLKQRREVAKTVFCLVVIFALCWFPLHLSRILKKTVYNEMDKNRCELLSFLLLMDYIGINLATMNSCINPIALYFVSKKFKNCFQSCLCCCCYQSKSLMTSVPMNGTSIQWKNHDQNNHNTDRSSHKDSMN
Briefly: Tested for binding affinity for human Endothelin A receptor by measuring its ability to displace [125I]-ET-1 from chinese hamster ovary cells(CHO). The format is cell-based.

A short description of series [5]: Pharmacokinetic profile AUC was evaluated in rats. The format is ADME, organism-based. The arrangement: concentration or dose not given beside the values. Particulars: rat, in vivo. Put shortly:
as §1

Series [6] in a line: Pharmacokinetic profile Cmax was evaluated in rats. As to conditions: rat, in vivo. The format is ADME, organism-based. Put shortly: as §1
Series [7] is described as follows: Pharmacokinetic profile-half life was evaluated in rats upon oral administration. Particulars: rat, in vivo. The format is ADME, organism-based. Put shortly:
as §1

For series [8], the target named is T1, Endothelin receptor type B. Briefly: Tested for binding affinity for human Endothelin B receptor by measuring its ability to displace [125I]ET-3 from chinese hamster ovary cells(CHO). The format is cell-based.
The target of series [9] is T3, Endothelin-1 receptor (Rattus norvegicus, UniProt P26684).
T3 sequence (P26684 whole entry): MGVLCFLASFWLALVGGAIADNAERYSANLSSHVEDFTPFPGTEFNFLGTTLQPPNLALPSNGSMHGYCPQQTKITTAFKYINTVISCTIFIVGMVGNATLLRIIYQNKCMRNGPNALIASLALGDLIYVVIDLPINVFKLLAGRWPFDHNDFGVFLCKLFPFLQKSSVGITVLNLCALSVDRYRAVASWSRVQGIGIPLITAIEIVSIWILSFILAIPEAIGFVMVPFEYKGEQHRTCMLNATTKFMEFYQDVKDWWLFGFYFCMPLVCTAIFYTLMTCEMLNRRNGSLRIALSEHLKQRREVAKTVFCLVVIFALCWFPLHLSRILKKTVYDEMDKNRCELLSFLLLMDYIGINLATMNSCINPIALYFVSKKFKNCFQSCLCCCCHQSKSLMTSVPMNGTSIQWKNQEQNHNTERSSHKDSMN
Briefly: Binding affinity for endothelin A receptor by measuring its ability to displace [125I]ET1 from prolactin secreting rat pituitary cells(MMQ). The format is cell-based, Pituitary gland cell.

In series [10] the target is T2, Endothelin-1 receptor. Briefly: Tested for binding affinity for human Endothelin A receptor by measuring its ability to displace [125I]ET1 from chinese hamster ovary cells(CHO). The format is cell-based.

In general, bioavailability refers to the share of a dose that reaches the circulation, judged against a reference dose that is usually intravenous. One may read the half-life as how long it takes for the measured level to halve. The pKi is the Ki on a negative log10 scale, so that one unit is a factor of ten. As for `Cc1cc2c(cc1CC(=O)c1ccsc1S(=O)(=O)Nc1onc(C)c1Cl)OCO2`, in series [1], the bioavailability was 60%. This compound also had a half-life in series [2] of 6.7 h. In addition, the pKi is under 5.37 in [3] and 9.37 at Endothelin-1 receptor [4].

The AUC is the area under the concentration-time curve, a measure of exposure. The term Cmax denotes the maximum level reached in the sampled fluid or tissue. One may read the pIC50 as the negative decadic logarithm of the IC50, by convention in mol/L. `CCCCN(CCCC)C(=O)CN1C[C@H](c2ccc3c(c2)OCO3)[C@@H](C(=O)O)[C@@H]1CC(C)(C)CCC` returned an AUC in [5] of 7060 ng·h/mL. Also, the bioavailability in series [1] amounted to 76.8%. The same compound showed a Cmax in [6] of 1480 ng/mL. The half-life was 2.45 h in series [2] and 3.85 h in [7]. Further, the negative-log IC50 (pIC50) in series [8] is 5.55; on Endothelin-1 receptor [9], 8.89; at Endothelin-1 receptor [10] it was 9.54.

Take `Cc1noc(NS(=O)(=O)c2cccc3c(N(C)C)cccc23)c1C` [BMS-182874]: in series [3], the pKi is under 4.30.

As for `COc1ccccc1Oc1c(NS(=O)(=O)c2ccc(C)cn2)nc(-c2ccnc(-c3nnn[nH]3)c2)nc1OCCO` [CLAZOSENTAN], the half-life in [2] is 0.8 h. For the same compound, the values for the pKi (in [3]; on Endothelin-1 receptor [4]) were 6.76 and 9.89, respectively.

In series [1], `COc1ccc(C(=O)/C(Cc2cc(OC)c(OC)c(OC)c2)=C(\C(=O)[O-])c2ccc3c(c2)OCO3)cc1.[Na+]` [PD-156707 SODIUM] had a bioavailability of 41%. The half-life in series [2] is 1 h. For the same compound, the pKi in series [3] is 6.86.
